Measurements published in ChEMBL document CHEMBL1125002, “Antiarthritic and suppressor cell inducing activity of azaspiranes: structure-function relationships of a novel class of immunomodulatory agents” (J Med Chem, 1990).
The source made the active and inactive calls. The rule behind the calls is not given here.

Tests used:
Rattus norvegicus [1] = assay: Adjuvant arthritic rat activity determined with respect to spirogermanium at a dose of 30 mg/kg; assay type: functional
How it was run: (§1)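 Lewis rats given adjuvant on day 0. Drug homogenized in aqueous 0.5% gum tragacanth, given orally at 10 mL/kg daily on days 0–10. Volume of the noninjected (secondary) hind paw measured on day 16 by mercury displacement. Activity is relative to non-drug controls and scaled to spirogermanium at 30 mg/kg, which is set at 1.00. Significance by Student's t test.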

Rattus norvegicus [2] = assay: Total starting number of animals upon administration at a dose of 30 mg/kg; 8/8; assay type: functional
Rattus norvegicus [3] = assay: Adjuvant arthritic rat activity with respect to spirogermanium at a dose of 7.5 mg/kg; assay type: functional; how it was run: as §1
Rattus norvegicus [4] = assay: Total starting number of animals upon administration at a dose of 15 mg/kg; 2/8; assay type: functional
Rattus norvegicus [5] = assay: Total starting number of animals upon administration at a dose of 7.5 mg/kg; 8/8; assay type: functional
Rattus norvegicus [6] = assay: Total starting number of animals upon administration at a dose of 30 mg/kg; 0/8; assay type: functional
Rattus norvegicus [7] = assay: Adjuvant arthritic rat activity with respect to spirogermanium at a dose of 30 mg/kg, active; assay type: functional, organism-based; design: dose 30 mg/kg
Rattus norvegicus [8] = assay: Adjuvant arthritic rat activity with respect to spirogermanium at a dose of 15 mg/kg, inactive; assay type: functional, organism-based; design: dose 15 mg/kg
Rattus norvegicus [9] = assay: Total starting number of animals upon administration at a dose of 15 mg/kg; 0/7; assay type: functional, organism-based; design: dose 15 mg/kg
Rattus norvegicus [10] = assay: Total starting number of animals upon administration at a dose of 30 mg/kg; 0/7; assay type: functional
Rattus norvegicus [11] = assay: Total starting number of animals upon administration at a dose of 60 mg/kg; 0/7; assay type: functional, organism-based; design: dose 60 mg/kg
Rattus norvegicus [12] = assay: (§2) Adjuvant arthritic rat activity with respect to spirogermanium at a dose of 60 mg/kg; assay type: functional; how it was run: as §1
Rattus norvegicus [13] = assay: Total starting number of animals upon administration at a dose of 60 mg/kg; 5/8; assay type: functional
Rattus norvegicus [14] = assay: Adjuvant arthritic rat activity with respect to spirogermanium at a dose of 15 mg/kg; assay type: functional; how it was run: as §1
Rattus norvegicus [15] = assay: Total starting number of animals upon administration at a dose of 15 mg/kg; 1/8; assay type: functional
Rattus norvegicus [16] = assay: Total starting number of animals upon administration at a dose of 60 mg/kg; 8/8; assay type: functional
Rattus norvegicus [17] = assay: Total starting number of animals upon administration at a dose of 15 mg/kg; 8/8; assay type: functional
Rattus norvegicus [18] = assay: Total starting number of animals upon administration at a dose of 30 mg/kg; 6/6; assay type: functional
Rattus norvegicus [19] = assay: Adjuvant arthritic rat activity with respect to spirogermanium at a dose of 30 mg/kg; assay type: functional; how it was run: as §1
Rattus norvegicus [20] = assay: Adjuvant arthritic rat activity with respect to spirogermanium at a dose of 10 mg/kg; assay type: functional
Rattus norvegicus [21] = assay: Total starting number of animals upon administration at a dose of 30 mg/kg; 7/7; assay type: functional
Rattus norvegicus [22] = assay: Total starting number of animals upon administration at a dose of 10 mg/kg; 7/7; assay type: functional
Rattus norvegicus [23] = assay: Total starting number of animals upon administration at a dose of 90 mg/kg; 0/7; assay type: functional
Rattus norvegicus [24] = assay: Total starting number of animals upon administration at a dose of 30 mg/kg; 7/8; assay type: functional
Rattus norvegicus [25] = assay: Adjuvant arthritic rat activity with respect to spirogermanium at a dose of 25 mg/kg; assay type: functional
Rattus norvegicus [26] = assay: Total starting number of animals upon administration at a dose of 25 mg/kg; 7/7; assay type: functional
Rattus norvegicus [27] = assay: Total starting number of animals upon administration at a dose of 30 mg/kg; 5/6; assay type: functional
Rattus norvegicus [28] = assay: Total starting number of animals upon administration at a dose of 30 mg/kg; 3/8; assay type: functional
Rattus norvegicus [29] = assay: Total starting number of animals upon administration at a dose of 60 mg/kg; 0/6; assay type: functional
Rattus norvegicus [30] = assay: as §2; assay type: functional; remark: listed apart in the source

Row | Molecule | Activity (Rattus norvegicus [1]) | Survival (Rattus norvegicus [2]) | further results
1 | CN(C)CCCN1CCC2(CCCCC2)C1 | 0.27 | 8 | 
2 | CCCCC1(CCCC)CCC2(CCN(CCCN(C)C)C2)CC1 |  |  | Activity (Rattus norvegicus [3]): 0.41; Survival (Rattus norvegicus [4]): 2; Survival (Rattus norvegicus [5]): 8; Survival (Rattus norvegicus [6]): 0
3 | [3-(8,8-Diethyl-2-aza-8-germa-spiro[4.5]dec-2-yl)-propyl]-dimethyl-amine |  |  | Activity (Rattus norvegicus [7]): Active; Activity (Rattus norvegicus [8]): inactive; Survival (Rattus norvegicus [9]): 0; Survival (Rattus norvegicus [10]): 0; Survival (Rattus norvegicus [11]): 0
4 | CC1CCCC2(CCN(CCCN(C)C)C2)C1.Cl (stereo not given) | 0 | 8 | 
5 | CN(C)CCCN1CCC2(CCC3(CCCCCC3)CC2)C1 | 0.22 | 8 | Activity (Rattus norvegicus [12]): 1.7; Survival (Rattus norvegicus [13]): 5
6 | CCCC1(CCC)CCC2(CCN(CCCCCCN(C)C)C2)CC1 | 1.2 | 8 | 
7 | CCCC1(CCC)CCC2(CCN(CCN(C)C)C2)CC1 | 0 | 8 | 
8 | CCCC1(CCC)CCC2(CCN(CCCN3CCOCC3)C2)CC1.Cl | 0 |  | Activity (Rattus norvegicus [14]): 0; Survival (Rattus norvegicus [15]): 1; Survival (Rattus norvegicus [10]): 0
9 | CN(C)CCCN1CCC2(CC3CCC2C3)C1.Cl (stereo not given) | 0 | 8 | Activity (Rattus norvegicus [12]): 0.1; Survival (Rattus norvegicus [16]): 8
10 | CCCC1(CCC)CCC2(CCN(CCCN3CCCCC3)C2)CC1 | 1.7 | 8 | 
11 | CCCCCC1(CCCCC)CCN(CCCN(C)C)C1.Cl | 0.19 | 8 | 
12 | CN(C)CCCN1CCC2(CCCCCC2)C1.Cl | 0.2 | 8 | 
13 | CC[Si]1(CC)CCC2(CCN(CCCN(C)C)C2)CC1 | 0.92 | 8 | Activity (Rattus norvegicus [14]): 0.27; Survival (Rattus norvegicus [17]): 8
14 | CCCC1(CCC)CCC2(CCN(CCCO)C2)CC1.Cl |  |  | Activity (Rattus norvegicus [12]): 0.31; Survival (Rattus norvegicus [16]): 8
15 | CCCC1(CCC)CCC2(CCN(CCCN(CC)CC)C2)CC1 [ATIPRIMOD] | 1.42 | 8 | 
16 | CCCC1(CCC)CCC2(CCN(CCCNC(C)=O)C2)CC1 | 0.24 |  | Survival (Rattus norvegicus [18]): 6
17 | CN(C)CCCN1CCC2(CCC(c3ccccc3)CC2)C1 (stereo not given) | 0.25 | 8 | 
18 | CCCCCCCCCCC1CCC2(CC1)CCN(CCCN(C)C)C2 (stereo not given) |  | 8 | Activity (Rattus norvegicus [19]): 0.78
19 | CCC1(CC)CCC2(CCN(CCCN(C)C)C2)CC1 | 0.57 |  | Activity (Rattus norvegicus [20]): 0.1; Survival (Rattus norvegicus [21]): 7; Survival (Rattus norvegicus [22]): 7; Survival (Rattus norvegicus [23]): 0
20 | CC(C)CC1(CC(C)C)CCC2(CCN(CCCN(C)C)C2)CC1 | 0.97 |  | Survival (Rattus norvegicus [24]): 7
21 | CN(C)CCCN1CCC2(CCSCC2)C1 |  |  | Activity (Rattus norvegicus [25]): 0; Survival (Rattus norvegicus [26]): 7

Row | Molecule | Activity (Rattus norvegicus [1]) | Survival (Rattus norvegicus [2]) | further results
22 | CN(C)CCCN1CCC2(CCCCC2)CC1 | 0.2 | 8 | 
23 | CCCCN(CCCC)CCCN1CCC2(CCC(CCC)(CCC)CC2)C1 | 0.07 | 8 | 
24 | CN(C)CCCN1CCC2(CCC(C)(C)CC2)C1 | 0.12 | 8 | 
25 | CCCC1(CCC)CCC2(CCN(CCCN3CCCC3)C2)CC1 | 1.03 | 8 | 
26 | CCCC1(CCC)CCC2(CCN(CCCCCCCN(C)C)C2)CC1 |  | 8 | Activity (Rattus norvegicus [19]): 1.57
27 | CN(C)CCCN1CCC2(CCC(C(C)(C)C)CC2)C1 (stereo not given) | 0.31 | 8 | 
28 | CCCC1(CCC)CCC2(CC1)CC[N+](C)(CCC[N+](C)(C)C)C2 (stereo not given) | 0.05 | 8 | 
29 | CCCC1(CCC)CCC2(CCN(CCCN)C2)CC1 | 0.91 |  | Survival (Rattus norvegicus [27]): 5
30 | CN(C)CCCN1CC2C3CCC(CC3)C2C1.Cl (stereo not given) | 0.35 | 8 | 
31 | CCCC1(CCC)CCC2(CCN(CCCCCN(C)C)C2)CC1 | 0.82 | 8 | 
32 | CCCC1(CCC)CCC2(CCN(CCCN(C)C)CC2)CC1 | 1.02 |  | Survival (Rattus norvegicus [28]): 3
33 | CCC1(CC)CCC2(CCN(CCCN(C)C)CC2)CC1 | 0.3 |  | Activity (Rattus norvegicus [20]): 0.03; Survival (Rattus norvegicus [21]): 7; Survival (Rattus norvegicus [22]): 7; Survival (Rattus norvegicus [23]): 0
34 | CCCC1(CCC)CCC2(CCN(CCCNC)C2)CC1 | 1.55 |  | Survival (Rattus norvegicus [18]): 6
35 | CCCCCC1(CCCCC)CCC2(CCN(CCCN(C)C)CC2)CC1 |  |  | Activity (Rattus norvegicus [3]): 0.18; Activity (Rattus norvegicus [14]): 0.18; Survival (Rattus norvegicus [17]): 8; Survival (Rattus norvegicus [5]): 8; Survival (Rattus norvegicus [6]): 0
36 | CCCC1(CCC)CCC2(CCN(CCCN(C)C)C2)CC1 | 1.35 | 8 | Activity (Rattus norvegicus [14]): 0.18; Survival (Rattus norvegicus [17]): 8; Survival (Rattus norvegicus [29]): 0
37 | CC1CCC2(CC1)CCN(CCCN(C)C)CC2 | 0.25 | 8 | 
38 | CCCC1(CCC)CCC2(CCN(CCCCN(C)C)C2)CC1 | 0.46 | 8 | 
39 | CCCN(CCC)CCCN1CCC2(CCC(CCC)(CCC)CC2)C1 | 0.43 | 8 | 
40 | CN(C)CCCN1CCC2(CCC(C(C)(C)C)CC2)CC1 | 0.33 |  | Activity (Rattus norvegicus [20]): 0.04; Survival (Rattus norvegicus [21]): 7; Survival (Rattus norvegicus [22]): 7; Survival (Rattus norvegicus [23]): 0
41 | CN(C)CCCN1CCC2(CC[Si](C)(C)CC2)C1 |  | 0 | Activity (Rattus norvegicus [30]): 0
